Data: ChEMBL document CHEMBL1141492, “Potent, exceptionally selective, orally bioavailable inhibitors of TNF-alpha Converting Enzyme (TACE): novel 2-substituted-1H-benzo[d]imidazol-1-yl)methyl)benzamide P1' substituents” (Bioorg Med Chem Lett, 2008)

Tests used:
[1] = target: Disintegrin and metalloproteinase domain-containing protein 17 (Sus scrofa, UniProt O77636); experiment: Inhibition of semi purified pig TACE
[2] = Apparent permeability across human Caco-2 cells; assay type: ADME, cell-based
Procedure, shortened: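 Apparent permeability measured across Caco-2 cell monolayers in the apical-to-basolateral (A→B) direction.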

Interstitial collagenase = target: T1, Interstitial collagenase (Homo sapiens, UniProt P03956); experiment: Inhibition of MMP1
T1 sequence (P03956 whole entry): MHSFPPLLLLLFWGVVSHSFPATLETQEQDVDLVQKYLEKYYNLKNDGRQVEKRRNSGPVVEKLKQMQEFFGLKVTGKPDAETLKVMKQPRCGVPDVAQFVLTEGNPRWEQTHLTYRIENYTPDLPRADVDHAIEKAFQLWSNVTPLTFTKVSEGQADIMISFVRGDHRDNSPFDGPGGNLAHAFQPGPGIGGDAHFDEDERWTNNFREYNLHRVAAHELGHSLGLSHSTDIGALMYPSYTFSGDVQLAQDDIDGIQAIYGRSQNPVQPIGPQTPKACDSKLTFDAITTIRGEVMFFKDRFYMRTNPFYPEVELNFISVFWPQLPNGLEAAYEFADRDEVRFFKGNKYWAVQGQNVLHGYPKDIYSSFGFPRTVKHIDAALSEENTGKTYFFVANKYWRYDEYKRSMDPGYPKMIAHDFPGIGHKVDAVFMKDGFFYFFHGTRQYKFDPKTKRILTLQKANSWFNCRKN

Blood = experiment: Reduction of LPS-induced TNFalpha in human whole blood; assay type: functional, tissue-based
Procedure, shortened: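 LPS-induced TNF-α production in human whole blood; suppression of TNF-α measured.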

[3] = Oral bioavailability in Sprague-Dawley rat at 8.0 mg/kg; assay type: ADME, organism-based; conditions: in vivo
Procedure, shortened: (§1)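 Discrete or cassette (n-in-1) dosing, given intravenously and orally. Sprague–Dawley rats received 5.0 mg/kg iv and 8.0 mg/kg po; beagle dogs received 2.0 mg/kg iv and 8.0 mg/kg po. Three animals per dosing group; averaged values reported. AUC is reported in nM h.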

[4] = target: 72 kDa type IV collagenase (Homo sapiens, UniProt P08253); experiment: Inhibition of MMP2
[5] = Clearance in Sprague-Dawley rat at 5.0 mg/kg, iv; assay type: ADME, organism-based; design: dose 5 mg/kg, route intravenous; conditions: in vivo; procedure, shortened: as §1
[6] = target: Matrix metalloproteinase-9 (Homo sapiens, UniProt P14780); experiment: Inhibition of MMP9
Collagenase 3 = Collagenase 3 (Homo sapiens, UniProt P45452); experiment: Inhibition of MMP13
[7] = target: Matrix metalloproteinase-14 (Homo sapiens, UniProt P50281); experiment: Inhibition of MMP14
[8] = target: Matrix metalloproteinase-16 (Homo sapiens, UniProt P51512); experiment: Inhibition of MMP16
[9] = target: Matrix metalloproteinase-15 (Homo sapiens, UniProt P51511); experiment: Inhibition of MMP15
Procedure, shortened: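 Ki values against each MMP, each from a single determination.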

Stromelysin-1 = Stromelysin-1 (Homo sapiens, UniProt P08254); experiment: Inhibition of MMP3
Stromelysin-2 = Stromelysin-2 (Homo sapiens, UniProt P09238); experiment: Inhibition of MMP10
Procedure, shortened: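 MMP Ki values come from a single determination.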

Matrilysin = target: T2, Matrilysin (Homo sapiens, UniProt P09237); experiment: Inhibition of MMP7
T2 sequence (P09237 whole entry): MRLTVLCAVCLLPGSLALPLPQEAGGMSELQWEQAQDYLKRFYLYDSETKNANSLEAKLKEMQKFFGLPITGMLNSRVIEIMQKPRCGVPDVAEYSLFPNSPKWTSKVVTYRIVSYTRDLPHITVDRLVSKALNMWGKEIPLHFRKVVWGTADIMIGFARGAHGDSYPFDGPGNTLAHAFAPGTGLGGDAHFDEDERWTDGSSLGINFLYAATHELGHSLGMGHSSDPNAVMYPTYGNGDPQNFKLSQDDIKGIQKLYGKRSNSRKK

Neutrophil collagenase = Neutrophil collagenase (Homo sapiens, UniProt P22894); experiment: Inhibition of MMP8
Chain of Neutrophil collagenase (P22894 whole entry): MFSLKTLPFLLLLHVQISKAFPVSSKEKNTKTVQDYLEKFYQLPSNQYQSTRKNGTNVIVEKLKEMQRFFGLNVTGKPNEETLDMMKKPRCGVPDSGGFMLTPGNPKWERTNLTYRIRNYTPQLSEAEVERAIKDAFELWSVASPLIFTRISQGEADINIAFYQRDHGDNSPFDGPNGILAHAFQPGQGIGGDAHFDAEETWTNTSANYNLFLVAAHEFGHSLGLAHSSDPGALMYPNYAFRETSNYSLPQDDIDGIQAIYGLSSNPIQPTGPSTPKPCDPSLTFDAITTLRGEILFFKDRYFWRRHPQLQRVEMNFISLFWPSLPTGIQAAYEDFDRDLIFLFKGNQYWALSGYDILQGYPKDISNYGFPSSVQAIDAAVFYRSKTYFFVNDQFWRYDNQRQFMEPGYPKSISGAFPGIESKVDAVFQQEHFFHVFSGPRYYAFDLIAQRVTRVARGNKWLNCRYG

Chain of 72 kDa type IV collagenase (P08253 whole entry): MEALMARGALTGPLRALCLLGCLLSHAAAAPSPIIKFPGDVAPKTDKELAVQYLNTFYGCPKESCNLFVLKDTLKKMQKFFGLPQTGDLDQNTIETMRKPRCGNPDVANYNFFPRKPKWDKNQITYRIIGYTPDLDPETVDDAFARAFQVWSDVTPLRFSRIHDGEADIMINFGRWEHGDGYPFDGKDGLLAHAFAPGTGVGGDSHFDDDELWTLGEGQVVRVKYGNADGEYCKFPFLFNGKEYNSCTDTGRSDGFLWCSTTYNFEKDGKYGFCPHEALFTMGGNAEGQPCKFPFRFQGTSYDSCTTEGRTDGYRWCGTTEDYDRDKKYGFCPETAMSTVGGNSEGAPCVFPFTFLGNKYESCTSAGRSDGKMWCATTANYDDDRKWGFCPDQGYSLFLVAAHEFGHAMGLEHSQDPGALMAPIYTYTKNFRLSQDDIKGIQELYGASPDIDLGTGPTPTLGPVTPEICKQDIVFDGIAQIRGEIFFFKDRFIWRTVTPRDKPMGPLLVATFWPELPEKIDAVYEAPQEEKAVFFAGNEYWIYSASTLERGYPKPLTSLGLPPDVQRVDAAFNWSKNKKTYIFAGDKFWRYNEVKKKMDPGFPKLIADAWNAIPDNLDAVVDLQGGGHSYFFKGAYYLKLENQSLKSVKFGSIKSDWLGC
Chain of Stromelysin-1 (P08254 whole entry): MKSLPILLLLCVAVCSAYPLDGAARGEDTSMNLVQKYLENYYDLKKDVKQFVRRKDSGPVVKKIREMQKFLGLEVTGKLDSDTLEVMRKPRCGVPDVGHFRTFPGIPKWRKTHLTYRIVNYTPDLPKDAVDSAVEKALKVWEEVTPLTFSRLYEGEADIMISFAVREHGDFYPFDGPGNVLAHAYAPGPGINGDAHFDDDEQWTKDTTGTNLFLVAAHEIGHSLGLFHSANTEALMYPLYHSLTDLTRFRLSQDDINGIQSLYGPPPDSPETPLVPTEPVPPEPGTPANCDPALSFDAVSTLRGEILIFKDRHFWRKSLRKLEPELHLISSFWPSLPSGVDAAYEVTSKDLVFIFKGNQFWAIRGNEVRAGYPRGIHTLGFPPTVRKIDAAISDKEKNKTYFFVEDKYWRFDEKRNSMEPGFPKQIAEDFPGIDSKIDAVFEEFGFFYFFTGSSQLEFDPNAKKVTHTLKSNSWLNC
Chain of Disintegrin and metalloproteinase domain-containing protein 17 (O77636 whole entry, the tested form may be a part): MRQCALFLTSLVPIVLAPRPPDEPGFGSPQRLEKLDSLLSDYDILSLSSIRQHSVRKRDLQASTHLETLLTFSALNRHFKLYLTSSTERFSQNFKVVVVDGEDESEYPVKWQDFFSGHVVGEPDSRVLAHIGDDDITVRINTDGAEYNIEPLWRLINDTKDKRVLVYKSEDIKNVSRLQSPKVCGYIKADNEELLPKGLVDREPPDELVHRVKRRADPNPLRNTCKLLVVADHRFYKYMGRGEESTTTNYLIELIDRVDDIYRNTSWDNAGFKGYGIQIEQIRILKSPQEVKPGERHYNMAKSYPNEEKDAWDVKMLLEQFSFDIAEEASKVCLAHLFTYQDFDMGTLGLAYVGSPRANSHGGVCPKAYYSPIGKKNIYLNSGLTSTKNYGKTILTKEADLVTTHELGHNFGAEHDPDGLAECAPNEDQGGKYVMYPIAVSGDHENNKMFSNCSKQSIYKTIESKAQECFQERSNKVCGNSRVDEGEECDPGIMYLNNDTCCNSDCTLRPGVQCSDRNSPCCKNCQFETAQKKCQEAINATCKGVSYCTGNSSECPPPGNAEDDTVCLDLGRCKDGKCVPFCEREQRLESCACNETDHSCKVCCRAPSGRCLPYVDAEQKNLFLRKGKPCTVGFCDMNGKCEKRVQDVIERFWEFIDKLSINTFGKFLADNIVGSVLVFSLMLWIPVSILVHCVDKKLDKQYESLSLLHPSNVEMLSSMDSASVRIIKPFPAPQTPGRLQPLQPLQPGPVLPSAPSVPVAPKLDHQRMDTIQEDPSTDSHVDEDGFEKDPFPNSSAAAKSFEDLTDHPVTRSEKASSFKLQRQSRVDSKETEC
Chain of Matrix metalloproteinase-9 (P14780 whole entry): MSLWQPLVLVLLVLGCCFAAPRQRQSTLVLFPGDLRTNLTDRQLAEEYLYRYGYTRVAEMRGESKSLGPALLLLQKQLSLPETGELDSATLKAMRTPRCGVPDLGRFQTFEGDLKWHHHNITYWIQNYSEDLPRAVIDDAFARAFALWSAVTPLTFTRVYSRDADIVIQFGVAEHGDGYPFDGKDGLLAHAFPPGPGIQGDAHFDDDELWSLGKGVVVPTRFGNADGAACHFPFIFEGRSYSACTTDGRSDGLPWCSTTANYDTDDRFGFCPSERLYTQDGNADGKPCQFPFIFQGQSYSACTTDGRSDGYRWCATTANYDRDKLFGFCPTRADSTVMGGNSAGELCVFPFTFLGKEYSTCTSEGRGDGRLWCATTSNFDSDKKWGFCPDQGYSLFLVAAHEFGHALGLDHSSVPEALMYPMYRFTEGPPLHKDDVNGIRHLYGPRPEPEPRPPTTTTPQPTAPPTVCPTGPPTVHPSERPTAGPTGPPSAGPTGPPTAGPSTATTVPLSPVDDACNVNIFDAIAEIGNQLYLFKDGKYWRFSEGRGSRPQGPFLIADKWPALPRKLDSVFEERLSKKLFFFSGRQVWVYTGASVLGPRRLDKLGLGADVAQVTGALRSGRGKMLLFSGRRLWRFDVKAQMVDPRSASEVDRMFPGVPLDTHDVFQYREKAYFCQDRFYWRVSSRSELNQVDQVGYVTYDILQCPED
Chain of Matrix metalloproteinase-16 (P51512 whole entry): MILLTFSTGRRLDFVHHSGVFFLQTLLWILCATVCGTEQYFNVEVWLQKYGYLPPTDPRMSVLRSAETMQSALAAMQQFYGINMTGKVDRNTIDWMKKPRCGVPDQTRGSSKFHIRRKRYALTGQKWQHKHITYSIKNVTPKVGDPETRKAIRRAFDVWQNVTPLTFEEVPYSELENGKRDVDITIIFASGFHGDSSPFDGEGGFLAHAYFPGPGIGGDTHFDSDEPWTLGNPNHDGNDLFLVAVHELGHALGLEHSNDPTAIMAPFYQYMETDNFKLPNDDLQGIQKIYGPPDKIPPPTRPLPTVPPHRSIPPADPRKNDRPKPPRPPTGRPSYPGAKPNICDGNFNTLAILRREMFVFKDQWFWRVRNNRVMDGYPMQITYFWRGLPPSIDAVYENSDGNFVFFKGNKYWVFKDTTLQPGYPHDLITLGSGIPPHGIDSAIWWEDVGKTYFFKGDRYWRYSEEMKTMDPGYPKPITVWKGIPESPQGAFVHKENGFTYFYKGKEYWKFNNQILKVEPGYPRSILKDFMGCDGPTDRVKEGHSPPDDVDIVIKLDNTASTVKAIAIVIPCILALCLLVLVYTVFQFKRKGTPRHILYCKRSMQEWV
Chain of Stromelysin-2 (P09238 whole entry): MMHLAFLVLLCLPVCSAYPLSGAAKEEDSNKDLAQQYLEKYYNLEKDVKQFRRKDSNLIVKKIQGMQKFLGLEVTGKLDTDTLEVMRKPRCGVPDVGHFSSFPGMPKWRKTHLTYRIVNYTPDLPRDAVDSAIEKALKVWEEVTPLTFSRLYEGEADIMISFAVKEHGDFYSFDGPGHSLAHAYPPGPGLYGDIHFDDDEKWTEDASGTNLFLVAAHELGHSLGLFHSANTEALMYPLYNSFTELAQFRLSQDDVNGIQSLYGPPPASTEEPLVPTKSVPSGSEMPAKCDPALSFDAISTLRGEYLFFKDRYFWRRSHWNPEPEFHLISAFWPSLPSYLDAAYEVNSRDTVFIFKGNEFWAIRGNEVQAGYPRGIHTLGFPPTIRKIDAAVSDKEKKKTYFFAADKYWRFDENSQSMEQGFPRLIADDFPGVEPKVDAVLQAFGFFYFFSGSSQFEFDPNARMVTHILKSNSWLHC
Chain of Matrix metalloproteinase-15 (P51511 whole entry): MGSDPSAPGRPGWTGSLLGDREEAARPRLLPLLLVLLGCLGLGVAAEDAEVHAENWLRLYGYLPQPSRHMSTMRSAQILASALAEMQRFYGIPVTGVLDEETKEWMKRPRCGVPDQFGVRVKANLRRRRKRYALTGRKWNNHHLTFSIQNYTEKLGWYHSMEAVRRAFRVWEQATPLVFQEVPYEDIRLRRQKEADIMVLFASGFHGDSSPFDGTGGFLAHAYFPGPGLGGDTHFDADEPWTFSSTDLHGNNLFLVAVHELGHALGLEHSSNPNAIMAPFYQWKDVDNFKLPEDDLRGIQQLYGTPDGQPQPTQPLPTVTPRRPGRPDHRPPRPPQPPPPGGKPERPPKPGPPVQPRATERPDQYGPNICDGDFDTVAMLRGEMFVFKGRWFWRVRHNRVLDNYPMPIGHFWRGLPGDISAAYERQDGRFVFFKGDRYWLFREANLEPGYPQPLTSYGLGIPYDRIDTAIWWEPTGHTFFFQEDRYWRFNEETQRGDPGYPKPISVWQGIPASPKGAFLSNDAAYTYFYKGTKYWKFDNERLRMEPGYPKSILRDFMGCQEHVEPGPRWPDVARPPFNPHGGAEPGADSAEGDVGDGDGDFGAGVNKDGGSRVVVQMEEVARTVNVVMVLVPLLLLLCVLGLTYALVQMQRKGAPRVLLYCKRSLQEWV

Row | IC50 [1] [µM] | Papp [2] [×10⁻⁶ cm/s] | Ki (Interstitial collagenase) [µM] | IC50 (Blood) [µM] | bioavailability [3] [%] | Ki [4] [µM] | clearance [5] [mL/min/kg] | Ki [6] [µM] | Ki (Collagenase 3) [µM] | Ki [7] [µM] | Ki [8] [µM] | Ki [9] [µM] | Ki (Stromelysin-1) [µM] | IC50 (Stromelysin-2) [µM] | Ki (Matrilysin) [µM] | Ki (Neutrophil collagenase) [µM] | Structure (SMILES)
1 | < 0.001 | 0.2 | > 2.13 | 0.062 |  | > 2.13 |  | > 2.13 | > 5.03 | > 5.29 | > 5.45 | > 7.09 | > 4.5 | > 10 | 4.08 |  | CSc1nc2ccccc2n1Cc1ccc(C(=O)N[C@@H]2CN(C(=O)OC(C)(C)C)C[C@@H]2C(=O)NO)cc1
2 | 0.001 | 0.1 | > 4.95 | 0.065 | 8 | > 3.33 | 50 | > 2.13 |  |  |  |  |  |  |  |  | CC(C)c1nc2ccccc2n1Cc1ccc(C(=O)N[C@@H]2CCC[C@@H]2C(=O)NO)cc1
3 | 0.0018 | 0.1 | > 4.95 | 0.137 | 3 | > 3.33 | 155 | > 2.13 |  |  |  |  |  |  |  |  | C#CCN1C[C@H](C(=O)NO)[C@H](NC(=O)c2ccc(Cn3c(C(C)C)nc4ccccc43)cc2)C1
4 | 0.0023 | 0.4 | > 4.95 | 0.317 | 8 | > 3.33 | 113 | > 2.13 |  |  |  |  |  |  |  |  | C#CCN1C[C@H](C(=O)NO)[C@H](NC(=O)c2ccc(Cn3c(C(C)(C)C)nc4ccccc43)cc2)C1
5 | 0.0016 | 0.2 | > 2.13 | 0.034 |  | > 2.13 |  | > 2.13 |  |  |  |  |  |  |  |  | CSc1nc2ccccc2n1Cc1ccc(C(=O)N[C@@H]2CNC[C@@H]2C(=O)NO)cc1
6 | 0.001 | 0.2 | > 2.13 | 0.07 |  | > 2.13 |  | > 2.13 | > 5.03 | > 5.29 | > 5.55 | > 7.09 | 3.92 | 4.6 | 3.5 | > 3.06 | CC(C)c1nc2ccccc2n1Cc1ccc(C(=O)N[C@@H]2CN(C(=O)OC(C)(C)C)C[C@@H]2C(=O)NO)cc1
7 | 0.001 | 0.1 | > 4.95 | 0.102 | 20 | > 3.33 | 53.3 | > 2.13 |  |  |  |  |  |  |  |  | O=C(N[C@@H]1COC[C@@H]1C(=O)NO)c1ccc(Cn2c(C(F)(F)F)nc3ccccc32)cc1
8 | 0.0026 | 0.1 | > 2.13 | 0.056 |  | > 2.13 |  | > 2.13 |  |  |  |  |  |  |  |  | Cc1nc2ccccc2n1Cc1ccc(C(=O)N[C@@H]2CNC[C@@H]2C(=O)NO)cc1
9 | 0.002 | 1.4 | > 4.95 | 0.252 | 29 | > 3.33 | 48.3 | > 2.13 |  |  |  |  |  |  |  |  | CC(C)(C)c1nc2ccccc2n1Cc1ccc(C(=O)N[C@@H]2C[C@@]3(CCCO3)C[C@@H]2C(=O)NO)cc1
10 | 0.0011 | 0.1 | > 4.95 | 0.069 | 22 | > 3.33 | 115 | > 2.13 |  |  |  |  |  |  |  |  | CC(C)c1nc2ccccc2n1Cc1ccc(C(=O)N[C@@H]2C[C@@]3(CCCO3)C[C@@H]2C(=O)NO)cc1
11 | 0.0026 | 0.7 | > 4.95 | 0.188 | 55 | > 3.33 | 20 | > 2.13 |  |  |  |  |  |  |  |  | CC(F)(F)c1nc2ccccc2n1Cc1ccc(C(=O)N[C@@H]2CCOC[C@@H]2C(=O)NO)cc1
12 | 0.0016 | 0.5 | > 4.95 | 0.105 | 8 | > 3.33 | 63.3 | > 2.13 |  |  |  |  |  |  |  |  | CC(C)c1nc2ccccc2n1Cc1ccc(C(=O)N[C@@H]2CCOC[C@@H]2C(=O)NO)cc1
13 | 0.0022 | 0.3 | > 4.95 | 0.153 | 36 | > 3.33 | 31.7 | > 2.13 |  |  |  |  |  |  |  |  | CC(C)(F)c1nc2ccccc2n1Cc1ccc(C(=O)N[C@@H]2CCOC[C@@H]2C(=O)NO)cc1
14 | 0.001 | 0.1 | > 2.13 | 0.092 |  | > 2.13 |  | > 2.13 | > 5.03 | > 5.29 | > 5.55 | > 7.09 | 2.61 | 1.6 | 5.86 |  | Cc1nc2ccccc2n1Cc1ccc(C(=O)N[C@@H]2CN(C(=O)OC(C)(C)C)C[C@@H]2C(=O)NO)cc1
15 | 0.0016 | 0.1 | > 2.13 | 0.064 |  | > 2.13 |  | > 2.13 |  |  |  |  |  |  |  |  | CC(C)c1nc2ccccc2n1Cc1ccc(C(=O)N[C@@H]2CNC[C@@H]2C(=O)NO)cc1

Row | Structure (SMILES) | IC50 [1] [µM] | Papp [2] [×10⁻⁶ cm/s] | Ki (Interstitial collagenase) [µM] | IC50 (Blood) [µM] | bioavailability [3] [%] | Ki [4] [µM] | clearance [5] [mL/min/kg] | Ki [6] [µM] | Ki (Collagenase 3) [µM] | Ki [7] [µM] | Ki [8] [µM] | Ki [9] [µM] | Ki (Stromelysin-1) [µM] | IC50 (Stromelysin-2) [µM] | Ki (Matrilysin) [µM] | Ki (Neutrophil collagenase) [µM]
16 | CC(C)(F)c1nc2ccccc2n1Cc1ccc(C(=O)N[C@@H]2C[C@@]3(CCCO3)C[C@@H]2C(=O)NO)cc1 | < 0.001 | 2.4 | > 4.95 | 0.14 | 33 | > 3.33 | 40 | > 2.13 |  |  |  |  |  |  |  | 
17 | O=C(N[C@@H]1CCC[C@@H]1C(=O)NO)c1ccc(Cn2c(C3CC3)nc3ccccc32)cc1 | 0.0027 | 2 | > 4.95 | 0.054 | 22 | > 3.33 | 25 | > 2.13 |  |  |  |  |  |  |  | 
18 | O=C(N[C@@H]1C[C@@]2(CCCO2)C[C@@H]1C(=O)NO)c1ccc(Cn2c(C3CC3)nc3ccccc32)cc1 | 0.0013 | 0.1 | > 4.95 | 0.042 | 14 | > 3.33 | 23.3 | > 2.13 |  |  |  |  |  |  |  | 
19 | CSc1nc2ccccc2n1Cc1ccc([C@]2(N)CCN([C@H](CC(C)C)C(=O)NO)C2=O)cc1 | 0.0062 |  | > 4.95 | 0.316 |  | 0.302 |  | 0.934 |  |  |  |  |  |  |  | 
